Measurements published in ChEMBL document CHEMBL1629491, “Post Groebke-Blackburn multicomponent protocol: synthesis of new polyfunctional imidazo[1,2-a]pyridine and imidazo[1,2-a]pyrimidine derivatives as potential antimicrobial agents” (2010).
Converted amounts (≈) assume the structure as drawn.

Experiments:
Assay type in all cases: functional
Escherichia coli = assay: Antimicrobial activity against Escherichia coli after 24 hrs […]
In short: (§1)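 Broth microdilution MIC. Bacteria were grown in Luria broth (1% tryptone, 0.5% yeast extract, 0.5% NaCl, pH 7.2) at 37 °C for 24 h. Mid-log cultures were read at OD540 and diluted to OD 0.004 (5 × 10⁵ CFU/mL) before inoculation. Compounds in DMSO were given as eleven twofold serial dilutions, and plates were incubated at 37 °C for 24 h. MIC was the lowest concentration with no visible growth by turbidity. Cefixime, amoxicillin and vancomycin were the positive controls.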

Klebsiella aerogenes = assay: Antimicrobial activity against Enterobacter aerogenes after 24 hrs […]; in short: as §1
Enterococcus faecalis = assay: Antimicrobial activity against Enterococcus faecalis after 24 hrs […]; in short: as §1
Pseudomonas aeruginosa = assay: Antimicrobial activity against Pseudomonas aeruginosa after 24 hrs […]; in short: as §1
Staphylococcus aureus = assay: Antimicrobial activity against Staphylococcus aureus after 24 hrs […]; in short: as §1
Priestia megaterium = assay: Antimicrobial activity against Bacillus megaterium after 24 hrs […]; in short: as §1

## Cc1ccc(-c2cnc(-c3cnc4nc(-c5ccc(Br)cc5)c(Nc5ccccc5)n4c3)[nH]2)cc1
Escherichia coli
  MIC: 8.11 µg/mL (≈ 15.6 µM)
Klebsiella aerogenes
  MIC: 10.8 µg/mL (≈ 20.8 µM)
Enterococcus faecalis
  MIC: 11.7 µg/mL (≈ 22.4 µM)
Pseudomonas aeruginosa
  MIC: 11.4 µg/mL (≈ 22 µM)
Staphylococcus aureus
  MIC: 9.49 µg/mL (≈ 18.2 µM)
Priestia megaterium
  MIC: 15.6 µg/mL (≈ 29.8 µM)

## Cc1ccc(-c2nc3ncc(-c4nnc(-c5ccc(F)cc5)o4)cn3c2Nc2ccccc2)cc1
Escherichia coli
  MIC: 2.78 µg/mL (≈ 6.01 µM)
Klebsiella aerogenes
  MIC: 5.29 µg/mL (≈ 11.4 µM)
Enterococcus faecalis
  MIC: 4.58 µg/mL (≈ 9.9 µM)
Pseudomonas aeruginosa
  MIC: 3.65 µg/mL (≈ 7.89 µM)
Staphylococcus aureus
  MIC: 5.47 µg/mL (≈ 11.8 µM)
Priestia megaterium
  MIC: 15.3 µg/mL (≈ 33.1 µM)

## CN[C@H](CC(C)C)C(=O)N[C@H]1C(=O)N[C@@H](CC(N)=O)C(=O)N[C@H]2C(=O)N[C@H]3C(=O)N[C@H](C(=O)N[C@H](C(=O)O)c4cc(O)cc(O)c4-c4cc3ccc4O)[C@H](O)c3ccc(c(Cl)c3)Oc3cc2cc(c3O[C@@H]2O[C@H](CO)[C@@H](O)[C@H](O)[C@H]2O[C@H]2C[C@](C)(N)[C@H](O)[C@H](C)O2)Oc2ccc(cc2Cl)[C@H]1O [VANCOMYCIN]
Escherichia coli
  MIC: 6.65 µg/mL (≈ 4.59 µM)
Klebsiella aerogenes
  MIC: 0.52 µg/mL (≈ 0.359 µM)
Enterococcus faecalis
  MIC: 4.21 µg/mL (≈ 2.9 µM)
Pseudomonas aeruginosa
  MIC: 23.5 µg/mL (≈ 16.2 µM)
Staphylococcus aureus
  MIC: 2.75 µg/mL (≈ 1.9 µM)
Priestia megaterium
  MIC: 6.37 µg/mL (≈ 4.4 µM)

## Brc1ccc(-c2nc3ccc(-c4nc5ccc(Oc6ccccc6)cc5[nH]4)cn3c2Nc2ccccc2)cc1
Escherichia coli
  MIC: 31.8 µg/mL (≈ 55.6 µM)
Klebsiella aerogenes
  MIC: 58.5 µg/mL (≈ 102 µM)
Enterococcus faecalis
  MIC: 44.7 µg/mL (≈ 78.1 µM)
Pseudomonas aeruginosa
  MIC: 41.1 µg/mL (≈ 71.8 µM)
Staphylococcus aureus
  MIC: 56.2 µg/mL (≈ 98.1 µM)
Priestia megaterium
  MIC: 58.7 µg/mL (≈ 102 µM)

## Brc1ccc(-c2nc3ccc(-c4ncc(-c5ccc(Oc6ccccc6)cc5)[nH]4)cn3c2Nc2ccccc2)cc1
Escherichia coli
  MIC: 33.3 µg/mL (≈ 55.6 µM)
Klebsiella aerogenes
  MIC: 53.4 µg/mL (≈ 89.2 µM)
Enterococcus faecalis
  MIC: 39.6 µg/mL (≈ 66.2 µM)
Pseudomonas aeruginosa
  MIC: 44.3 µg/mL (≈ 74 µM)
Staphylococcus aureus
  MIC: 58.4 µg/mL (≈ 97.5 µM)
Priestia megaterium
  MIC: 53.2 µg/mL (≈ 88.8 µM)

## Cc1ccc(-c2nc3ccc(-c4nc5ccc(Br)cc5[nH]4)cn3c2Nc2ccccc2)cc1
Escherichia coli
  MIC: 3.18 µg/mL (≈ 6.43 µM)
Klebsiella aerogenes
  MIC: 7.15 µg/mL (≈ 14.5 µM)
Enterococcus faecalis
  MIC: 6.28 µg/mL (≈ 12.7 µM)
Pseudomonas aeruginosa
  MIC: 5.22 µg/mL (≈ 10.6 µM)
Staphylococcus aureus
  MIC: 5.11 µg/mL (≈ 10.3 µM)
Priestia megaterium
  MIC: 14 µg/mL (≈ 28.2 µM)

## Clc1ccc2nc(-c3cnc4nc(-c5ccc(Br)cc5)c(Nc5ccccc5)n4c3)[nH]c2c1
Escherichia coli
  MIC: 2.78 µg/mL (≈ 5.39 µM)
Klebsiella aerogenes
  MIC: 2.75 µg/mL (≈ 5.33 µM)
Enterococcus faecalis
  MIC: 5.87 µg/mL (≈ 11.4 µM)
Pseudomonas aeruginosa
  MIC: 2.55 µg/mL (≈ 4.94 µM)
Staphylococcus aureus
  MIC: 1.84 µg/mL (≈ 3.57 µM)
Priestia megaterium
  MIC: 13.7 µg/mL (≈ 26.6 µM)

## Cc1ccc(-c2nnc(-c3cnc4nc(-c5ccc(Br)cc5)c(Nc5ccccc5)n4c3)o2)cc1
Escherichia coli
  MIC: 8.56 µg/mL (≈ 16.4 µM)
Klebsiella aerogenes
  MIC: 6.43 µg/mL (≈ 12.3 µM)
Enterococcus faecalis
  MIC: 8.71 µg/mL (≈ 16.6 µM)
Pseudomonas aeruginosa
  MIC: 7.64 µg/mL (≈ 14.6 µM)
Staphylococcus aureus
  MIC: 5.31 µg/mL (≈ 10.1 µM)
Priestia megaterium
  MIC: 13.6 µg/mL (≈ 26 µM)

## Fc1ccc2nc(-c3ccc4nc(-c5ccc(Oc6ccccc6)cc5)c(Nc5ccccc5)n4c3)[nH]c2c1
Escherichia coli
  MIC: 10.7 µg/mL (≈ 20.9 µM)
Klebsiella aerogenes
  MIC: 11.5 µg/mL (≈ 22.6 µM)
Enterococcus faecalis
  MIC: 15.3 µg/mL (≈ 29.9 µM)
Pseudomonas aeruginosa
  MIC: 12.4 µg/mL (≈ 24.3 µM)
Staphylococcus aureus
  MIC: 12.1 µg/mL (≈ 23.7 µM)
Priestia megaterium
  MIC: 21.6 µg/mL (≈ 42.2 µM)

## Fc1ccc(-c2nnc(-c3cnc4nc(-c5ccc(Br)cc5)c(Nc5ccccc5)n4c3)o2)cc1
Escherichia coli
  MIC: 1.33 µg/mL (≈ 2.52 µM)
Klebsiella aerogenes
  MIC: 0.94 µg/mL (≈ 1.78 µM)
Enterococcus faecalis
  MIC: 1.92 µg/mL (≈ 3.64 µM)
Pseudomonas aeruginosa
  MIC: 1.87 µg/mL (≈ 3.55 µM)
Staphylococcus aureus
  MIC: 0.64 µg/mL (≈ 1.21 µM)
Priestia megaterium
  MIC: 5.45 µg/mL (≈ 10.3 µM)

## Fc1ccc2nc(-c3cnc4nc(-c5ccc(Br)cc5)c(Nc5ccccc5)n4c3)[nH]c2c1
Escherichia coli
  MIC: 2.29 µg/mL (≈ 4.59 µM)
Klebsiella aerogenes
  MIC: 2.25 µg/mL (≈ 4.51 µM)
Enterococcus faecalis
  MIC: 6.64 µg/mL (≈ 13.3 µM)
Pseudomonas aeruginosa
  MIC: 2.85 µg/mL (≈ 5.71 µM)
Staphylococcus aureus
  MIC: 1.23 µg/mL (≈ 2.46 µM)
Priestia megaterium
  MIC: 11.7 µg/mL (≈ 23.5 µM)

## O=[N+]([O-])c1ccc2nc(-c3cnc4nc(-c5ccc(Br)cc5)c(Nc5ccccc5)n4c3)[nH]c2c1
Escherichia coli
  MIC: 11.7 µg/mL (≈ 22.2 µM)
Klebsiella aerogenes
  MIC: 10.6 µg/mL (≈ 20.2 µM)
Enterococcus faecalis
  MIC: 11.4 µg/mL (≈ 21.8 µM)
Pseudomonas aeruginosa
  MIC: 12.2 µg/mL (≈ 23.2 µM)
Staphylococcus aureus
  MIC: 9.32 µg/mL (≈ 17.7 µM)
Priestia megaterium
  MIC: 15.4 µg/mL (≈ 29.3 µM)

## Cc1ccc(-c2nc3ncc(-c4nc5ccc(F)cc5[nH]4)cn3c2Nc2ccccc2)cc1
Escherichia coli
  MIC: 3.44 µg/mL (≈ 7.92 µM)
Klebsiella aerogenes
  MIC: 6.18 µg/mL (≈ 14.2 µM)
Enterococcus faecalis
  MIC: 5.76 µg/mL (≈ 13.3 µM)
Pseudomonas aeruginosa
  MIC: 4.72 µg/mL (≈ 10.9 µM)
Staphylococcus aureus
  MIC: 6.32 µg/mL (≈ 14.5 µM)
Priestia megaterium
  MIC: 17.2 µg/mL (≈ 39.5 µM)

## O=[N+]([O-])c1ccc(-c2cnc(-c3cnc4nc(-c5ccc(Br)cc5)c(Nc5ccccc5)n4c3)[nH]2)cc1
Escherichia coli
  MIC: 5.33 µg/mL (≈ 9.65 µM)
Klebsiella aerogenes
  MIC: 9.33 µg/mL (≈ 16.9 µM)
Enterococcus faecalis
  MIC: 9.61 µg/mL (≈ 17.4 µM)
Pseudomonas aeruginosa
  MIC: 7.81 µg/mL (≈ 14.1 µM)
Staphylococcus aureus
  MIC: 4.22 µg/mL (≈ 7.64 µM)
Priestia megaterium
  MIC: 17.4 µg/mL (≈ 31.6 µM)

## C=CC1=C(C(=O)O)N2C(=O)[C@@H](NC(=O)/C(=N\OCC(=O)O)c3csc(N)n3)[C@H]2SC1 [CEFIXIME]
Escherichia coli
  MIC: 2.34 µg/mL (≈ 5.16 µM)
Klebsiella aerogenes
  MIC: 28.2 µg/mL (≈ 62.1 µM)
Enterococcus faecalis
  MIC: 27.9 µg/mL (≈ 61.6 µM)
Pseudomonas aeruginosa
  MIC: 17.2 µg/mL (≈ 38 µM)
Staphylococcus aureus
  MIC: 33.9 µg/mL (≈ 74.7 µM)
Priestia megaterium
  MIC: 128 µg/mL (≈ 282 µM)

## Clc1ccc(-c2cnc(-c3ccc4nc(-c5ccc(Br)cc5)c(Nc5ccccc5)n4c3)[nH]2)cc1
Escherichia coli
  MIC: 1.42 µg/mL (≈ 2.63 µM)
Klebsiella aerogenes
  MIC: 1.17 µg/mL (≈ 2.16 µM)
Enterococcus faecalis
  MIC: 2.96 µg/mL (≈ 5.47 µM)
Pseudomonas aeruginosa
  MIC: 2.52 µg/mL (≈ 4.66 µM)
Staphylococcus aureus
  MIC: 0.93 µg/mL (≈ 1.72 µM)
Priestia megaterium
  MIC: 9.13 µg/mL (≈ 16.9 µM)
